This assay addresses Potassium voltage-gated channel subfamily KQT member 4 (Homo sapiens) (UniProt P56696). Put plainly: KCNQ4 potassium channel activity – cell-based, human, thallium flux, concentration-response, selectivity assay for GIRK activator project, dose response (AID 623986). The method in brief:
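material = T-REx-293 cells stably expressing human Kv7.4 potassium channel | read-out basis = baseline-corrected slope, % of vehicle | control set = XE-991-blocked wells as baseline, vehicle wells as reference | repeats = triplicate wells, four-parameter logistic concentration-response fits | measured by = FluoZin-2 thallium flux fluorescence | incubation = 4 min compound pretreatment before thallium stimulus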

Activity calls are given as the source filed them. No rule for the calls is given here.

Chain of Potassium voltage-gated channel subfamily KQT member 4 (Homo sapiens) (P56696 whole entry, looked up): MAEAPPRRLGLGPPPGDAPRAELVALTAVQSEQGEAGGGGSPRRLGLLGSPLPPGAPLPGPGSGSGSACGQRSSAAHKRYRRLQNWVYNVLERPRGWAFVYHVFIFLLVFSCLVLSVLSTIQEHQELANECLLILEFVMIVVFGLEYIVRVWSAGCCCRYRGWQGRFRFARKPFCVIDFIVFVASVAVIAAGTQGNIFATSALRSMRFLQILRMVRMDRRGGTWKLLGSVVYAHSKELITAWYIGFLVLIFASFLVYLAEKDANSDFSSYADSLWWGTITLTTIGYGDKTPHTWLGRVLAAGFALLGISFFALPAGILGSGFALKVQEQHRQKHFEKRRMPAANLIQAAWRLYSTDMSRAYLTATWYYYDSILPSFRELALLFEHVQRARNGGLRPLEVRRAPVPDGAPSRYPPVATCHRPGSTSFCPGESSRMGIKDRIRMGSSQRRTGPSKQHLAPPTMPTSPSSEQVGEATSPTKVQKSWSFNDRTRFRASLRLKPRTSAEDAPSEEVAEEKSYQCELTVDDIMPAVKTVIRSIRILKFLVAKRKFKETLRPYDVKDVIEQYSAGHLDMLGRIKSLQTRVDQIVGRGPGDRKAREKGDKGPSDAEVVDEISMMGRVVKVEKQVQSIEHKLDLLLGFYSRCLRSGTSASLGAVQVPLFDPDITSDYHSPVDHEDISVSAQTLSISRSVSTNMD

As for `Cc1cc(NC(=O)Nc2ccc(F)c(F)c2)n(-c2ccccc2)n1`, the call was inactive.

These data come from PubChem BioAssay AID623986 (Vanderbilt High Throughput Screening Facility, 2012).
